Experiments:
[1] = test system: NC•SL3; assay: NC–RNA inhibition: ligand added to preformed NC•SL3 complex, ESI-FTMS; type: binding, HIV-1; details: for ligand effect on NC•SL3 complex: 0.35–17.5 µM ligand added to preformed complex
[2] = test system: NC•SL4; assay: NC–RNA inhibition: ligand added to preformed NC•SL4 complex, ESI-FTMS; type: binding, HIV-1; details: 0.35–17.5 µM ligand added to preformed complex
Outline: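 NC was expressed in E. coli BL21(DE3)-pLysE and purified non-denaturing, with two Zn2+ confirmed by MS. It was mixed equimolar with refolded hairpin (SL4 stem extended by three base pairs) for 15 min at room temperature, forming a 1:1 complex. Ligand (0.35–17.5 µM) was added to ~3.5 µM complex in 100 mM ammonium acetate pH 7.5, then read by negative-ion ESI-FTMS. IC50 at 0.5 fractional occupancy, from competition-isotherm fit, triplicate.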

[3] = test system: NC•SL2; assay: NC–RNA inhibition: ligand added to preformed NC•SL2 complex, ESI-FTMS; type: binding, HIV-1; details: 0.35–17.5 µM ligand added to preformed complex
[4] = test system: SL2; assay: Multiplexed binding assay, ternary ligand mixture added to SL2, ESI-FTMS; parameters: species or system HIV-1; details: ternary mixture of vancomycin, mitoxantrone and neomycin B; negative control
Outline: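 SL2 hairpin (HIV-1 NL4-3 sequence), desalted in 100 mM ammonium acetate pH 7.5, heated 95°C 3 min, ice-cooled. Equimolar mix of up to three ligands added stepwise to 0.35 µM final RNA, giving 0.35–17.5 µM total ligand. Incubated 15 min at room temperature. Analysed by 2-propanol-assisted nanospray ESI-FTMS (7 T, negative ion). Species quantified from signal intensities divided by charge state.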

Structure (SMILES) | ligand effect on NC•SL3 complex [1] | equivalents of ligand bound to NC•SL3 complex (ternary species) ([1]; 5-fold addition of ligand) | ligand effect on NC•SL4 complex [2] | ligand effect on NC•SL2 complex [3] | binding to SL2 in multiplexed assay [4]
O=C1c2c(O)ccc(O)c2C(=O)c2c(NCCNCCO)ccc(NCCNCCO)c21 [Mitoxantrone, mitoxantrone] | no detectable signs of dissociation | up to three | – | – | –
Cn1cc(NC(=O)c2cc(NC(=O)c3cc(NC=O)cn3C)cn2C)cc1C(=O)NCCC(=N)N [Distamycin A, distamycin A] | – | – | No Effect | No Effect | –
CN[C@H](CC(C)C)C(=O)N[C@H]1C(=O)N[C@@H](CC(N)=O)C(=O)N[C@H]2C(=O)N[C@H]3C(=O)N[C@H](C(=O)N[C@H](C(=O)O)c4cc(O)cc(O)c4-c4cc3ccc4O)[C@H](O)c3ccc(c(Cl)c3)Oc3cc2cc(c3O[C@@H]2O[C@H](CO)[C@@H](O)[C@H](O)[C@H]2O[C@H]2C[C@](C)(N)[C@H](O)[C@H](C)O2)Oc2ccc(cc2Cl)[C@H]1O [vancomycin] | – | – | – | – | no binding was observed
CN(C)[C@@H]1C(O)=C(C(N)=O)C(=O)[C@@]2(O)C(O)=C3C(=O)c4c(O)ccc(Cl)c4[C@@](C)(O)[C@H]3C[C@@H]12 [Chlorotetracycline, chlorotetracycline] | No Effect | – | No Effect | No Effect | –
